Measurements: ChEMBL document CHEMBL2086299, “Melanogenesis inhibitory and fibroblast proliferation accelerating effects of noroleanane- and oleanane-type triterpene oligoglycosides from the flower buds of Camellia japonica” (2012)

What was measured:
[1] = Induction of proliferation of neonatal skin fibroblasts assessed as WST-8 formazan accumulation per well at 20 uM after 48 hrs by WST-8 assay relative to control; assay type: functional, Homo sapiens, Skin fibroblast
In short: (§1)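 Normal human neonatal skin fibroblasts NB1RGB (DMEM 1 g/L glucose, 10% FBS, 37 °C, 5% CO2) seeded 5.0 × 10^4 cells/well in 96-well plates. Incubated 48 h with compound (DMSO, final 0.1%). Water-soluble WST-8 formazan read at 450 nm (ref 655 nm) and expressed as % of vehicle control.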

[2] = Induction of proliferation of neonatal skin fibroblasts assessed as protein content per well at 5 uM after 48 hrs by […] relative to control; assay type: functional, Homo sapiens, Skin fibroblast
In short: (§2)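 Normal human neonatal skin fibroblasts NB1RGB seeded 5.0 × 10^4 cells/well in 96-well plates. Exposed 48 h to compound (DMSO, final 0.1%). Cellular protein content determined by BCA protein assay and expressed as % of vehicle control.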

[3] = Induction of proliferation of neonatal skin fibroblasts assessed as protein content per well at 20 uM after 48 hrs […] relative to control; assay type: functional, Homo sapiens, Skin fibroblast; in short: as §2
[4] = Induction of proliferation of neonatal skin fibroblasts assessed as protein content per well at 10 uM after 48 hrs by […] relative to control; assay type: functional, Homo sapiens, Skin fibroblast; in short: as §2
[5] = Induction of proliferation of neonatal skin fibroblasts assessed as WST-8 formazan accumulation per well at 10 uM after 48 hrs by WST-8 assay relative to control; assay type: functional, Homo sapiens, Skin fibroblast; in short: as §1
[6] = Induction of proliferation of neonatal skin fibroblasts assessed as WST-8 formazan accumulation per well at 5 uM after 48 hrs by WST-8 assay relative to control; assay type: functional, Homo sapiens, Skin fibroblast; in short: as §1
[7] = Inhibition of melanogenesis in theophylline-stimulated mouse B16-4A5 cells at 20 uM after 72 hrs by microplate reader; assay type: functional; set-up: scale not given: the % may be the effect or the level left
In short: (§3)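 B16 melanoma 4A5 cells seeded 2.0 × 10^4 cells/well in 24-well plates and cultured 24 h. Then 72 h with compound plus 1 mM theophylline (DMSO, final 0.1%). Cells trypsin/EDTA-harvested, washed, lysed in 1 M NaOH (80 °C, 30 min). Lysate melanin read by OD at 405 nm (ref 655 nm). Inhibition (%) = [(A − B)/A] × 100 versus vehicle. Mean ± SEM, n = 4.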

[8] = Antiproliferative activity against mouse B16-4A5 cells at 10 uM after 72 hrs by WST-8 assay; assay type: functional
In short: (§4)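 Murine B16 melanoma 4A5 cells (DMEM 4.5 g/L glucose, 10% FBS) seeded 5.0 × 10^4 cells/well in 96-well plates and cultured 24 h. Then 72 h with 1 mM theophylline plus compound (DMSO, final 0.1%). Cells washed with PBS, WST-8 formazan read at 450 nm (ref 655 nm). Inhibition (%) = [(A − B)/A] × 100 versus vehicle. Mean ± SEM, n = 4.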

[9] = Inhibition of melanogenesis in theophylline-stimulated mouse B16-4A5 cells at 5 uM after 72 hrs by microplate reader; assay type: functional; set-up: scale not given: the % may be the effect or the level left; in short: as §3
[10] = Antiproliferative activity against mouse B16-4A5 cells at 20 uM after 72 hrs by WST-8 assay; assay type: functional; in short: as §4
[11] = Antiproliferative activity against mouse B16-4A5 cells at 5 uM after 72 hrs by WST-8 assay; assay type: functional; in short: as §4
[12] = Inhibition of melanogenesis in theophylline-stimulated mouse B16-4A5 cells at 10 uM after 72 hrs by microplate reader; assay type: functional; set-up: scale not given: the % may be the effect or the level left; in short: as §3
[13] = Inhibition of melanogenesis in theophylline-stimulated mouse B16-4A5 cells at 40 uM after 72 hrs by microplate reader; assay type: functional; set-up: scale not given: the % may be the effect or the level left; in short: as §3
[14] = Induction of proliferation of neonatal skin fibroblasts assessed as WST-8 formazan accumulation per well at 50 uM after 48 hrs by WST-8 assay relative to control; assay type: functional, Homo sapiens, Skin fibroblast; in short: as §1
[15] = Induction of proliferation of neonatal skin fibroblasts assessed as protein content per well at 50 uM after 48 hrs by […] relative to control; assay type: functional, Homo sapiens, Skin fibroblast; in short: as §2

| SMILES | Activity [1] [%] | Activity [2] [%] | Activity [3] [%] | Activity [4] [%] | Activity [5] [%] | Activity [6] [%] | Activity [7] [%] | Activity [8] [%] | Activity [9] [%] | Activity [10] [%] | Activity [11] [%] | Activity [12] [%] | Activity [13] [%] | Activity [14] [%] | Activity [15] [%] |
| --- | --- | --- | --- | --- | --- | --- | --- | --- | --- | --- | --- | --- | --- | --- | --- |
| O.O=C1O[C@H]([C@@H](O)CO)C(O)=C1OP(=O)([O-])[O-].[Mg+2] | 122.8 | 112.8 | 117.4 | 109.6 | 123.7 | 109.2 | – | – | – | – | – | – | – | – | – |
| CC1(C)CC[C@]2(O)[C@H](O)C[C@]3(C)C(=CC[C@@H]4[C@@]5(C)CC[C@H](O[C@@H]6O[C@H](C(=O)O)[C@@H](O)[C@H](O[C@@H]7O[C@H](CO)[C@H](O)[C@H](O)[C@H]7O[C@@H]7O[C@H](CO)[C@@H](O)[C@H](O)[C@H]7O)[C@H]6O[C@@H]6O[C@H](CO)[C@H](O)[C@H](O)[C@H]6O)C(C)(C)[C@@H]5CC[C@]43C)[C@@H]2C1 (relative stereo) | 116.2 | 113.9 | 114.9 | 110.6 | 110 | 108.3 | 23.3 | 4.3 | 21.9 | 13.3 | 1.9 | 16.7 | – | – | – |
| CC1(C)CC[C@]2(C=O)[C@H](O)C[C@]3(C)C(=CC[C@@H]4[C@@]5(C)CC[C@H](O[C@@H]6O[C@H](C(=O)O)[C@@H](O)[C@H](O[C@@H]7O[C@H](CO)[C@H](O)[C@H](O)[C@H]7O[C@@H]7O[C@H](CO)[C@@H](O)[C@H](O)[C@H]7O)[C@H]6O[C@@H]6O[C@H](CO)[C@H](O)[C@H](O)[C@H]6O)C(C)(C)[C@@H]5CC[C@]43C)[C@@H]2C1 (relative stereo) | 102.2 | 120.4 | 110 | 120.3 | 102.5 | 102.1 | 91.6 | 55 | -19.7 | 52.8 | 17.4 | 16.3 | – | – | – |
| OC[C@H]1O[C@@H](Oc2ccc(O)cc2)[C@H](O)[C@@H](O)[C@@H]1O [ARBUTIN] | – | – | – | – | – | – | 13.3 | – | – | – | – | -0.1 | 18 | – | – |
| CC1(C)CC[C@]2(O)C(=O)C[C@]3(C)C(=CC[C@@H]4[C@@]5(C)CC[C@H](O[C@@H]6O[C@H](C(=O)O)[C@@H](O)[C@H](O[C@@H]7O[C@H](CO)[C@H](O)[C@H](O)[C@H]7O[C@@H]7O[C@H](CO)[C@@H](O)[C@H](O)[C@H]7O)[C@H]6O[C@H]6O[C@@H](CO)[C@@H](O)[C@@H](O)[C@@H]6O)C(C)(C)C5CC[C@]43C)[C@@H]2C1 (stereo not given in full) [CAMELLIOSIDE A] | 113.6 | 120.8 | 113.8 | 126.9 | 114.3 | 114.6 | 74.9 | 5.1 | 12.1 | 19.7 | -3.8 | 36 | – | – | – |
| CC(=O)O[C@@H]1[C@H](O)[C@@H](O)[C@H](O[C@H]2[C@H](O[C@H]3CC[C@]4(C)[C@H]5CC=C6[C@@H]7CC(C)(C)CC[C@]7(O)C(=O)C[C@@]6(C)[C@]5(C)CC[C@H]4C3(C)C)O[C@H](C(=O)O)[C@@H](O)[C@@H]2O[C@@H]2O[C@H](CO)[C@H](O)[C@H](O)[C@H]2O[C@@H]2O[C@H](CO)[C@@H](O)[C@H](O)[C@H]2O)O[C@@H]1CO [CAMELLIOSIDE B] | 132.1 | 122.3 | 130.1 | 130 | 121.5 | 111.5 | 95 | 26 | 33.1 | 49 | 11.9 | 64.6 | – | – | – |
| CC1(C)CC[C@]2(CO)[C@H](O)C[C@]3(C)C(=CC[C@@H]4[C@@]5(C)CC[C@H](O[C@@H]6O[C@H](C(=O)O)[C@@H](O)[C@H](O[C@@H]7O[C@H](CO)[C@H](O)[C@H](O)[C@H]7O[C@@H]7O[C@H](CO)[C@@H](O)[C@H](O)[C@H]7O)[C@H]6O[C@@H]6O[C@H](CO)[C@H](O)[C@H](O)[C@H]6O)C(C)(C)[C@@H]5CC[C@]43C)[C@@H]2C1 [CAMELLIOSIDE D] | 108.6 | 110.7 | 94.7 | 113.1 | 98.6 | 107.6 | 8.3 | 16.3 | 0.3 | 29.5 | 16.1 | -6.2 | – | – | – |
| C/C=C(/C)C(=O)O[C@H]1CC(C)(C)C[C@H]2C3=CC[C@@H]4[C@@]5(C)CC[C@H](O[C@@H]6O[C@H](C(=O)O)[C@@H](O)[C@H](O[C@@H]7O[C@H](CO)[C@H](O)[C@H](O)[C@H]7O[C@@H]7O[C@@H](C)[C@H](O)[C@@H](O)[C@H]7O)[C@H]6O[C@@H]6O[C@H](CO)[C@@H](O)[C@H](O)[C@H]6O)C(C)(C)[C@@H]5CC[C@@]4(C)[C@]3(C)[C@@H](O)[C@@H](O)[C@@]12CO [SASANQUASAPONIN III] | – | – | – | 48.6 | 16.6 | – | – | – | – | – | – | – | – | 16.8 | 48.8 |
| C/C=C(\C)C(=O)O[C@H]1CC(C)(C)C[C@H]2C3=CC[C@@H]4[C@@]5(C)CC[C@H](O[C@@H]6O[C@H](C(=O)O)[C@@H](O)[C@H](O[C@@H]7O[C@H](CO)[C@H](O)[C@H](O)[C@H]7O[C@@H]7O[C@@H](C)[C@H](O)[C@@H](O)[C@H]7O)[C@H]6O[C@@H]6O[C@H](CO)[C@@H](O)[C@H](O)[C@H]6O)C(C)(C)[C@@H]5CC[C@@]4(C)[C@]3(C)[C@@H](O)[C@@H](O)[C@@]12CO [SASANQUASAPONIN II] | – | – | – | 53.9 | 16.8 | – | – | – | – | – | – | – | – | 16.5 | 48.9 |
| CCC/C=C\C(=O)O[C@H]1CC(C)(C)C[C@H]2C3=CC[C@@H]4[C@@]5(C)CC[C@H](O[C@@H]6O[C@H](C(=O)O)[C@@H](O)[C@H](O[C@@H]7O[C@H](CO)[C@H](O)[C@H](O)[C@H]7O[C@@H]7O[C@@H](C)[C@H](O)[C@@H](O)[C@H]7O)[C@H]6O[C@@H]6O[C@H](CO)[C@@H](O)[C@H](O)[C@H]6O)C(C)(C)[C@@H]5CC[C@@]4(C)[C@]3(C)[C@@H](O)[C@@H](O)[C@@]12CO [SASANQUASAPONIN I] | – | – | – | 71.5 | 34.9 | – | – | – | – | – | – | – | – | 16.4 | 44.8 |
| C/C=C(\C)C(=O)O[C@H]1[C@H](OC(=O)/C(C)=C/C)[C@]2(CO)[C@H](O)[C@H](O)[C@]3(C)C(=CC[C@@H]4[C@@]5(C)CC[C@H](O[C@@H]6O[C@H](C(=O)O)[C@@H](O)[C@H](O[C@@H]7O[C@H](CO)[C@H](O)[C@H](O)[C@H]7O[C@@H]7O[C@@H](C)[C@H](O)[C@@H](O)[C@H]7O)[C@H]6O[C@@H]6O[C@H](CO)[C@@H](O)[C@H](O)[C@H]6O)C(C)(C)[C@@H]5CC[C@]43C)[C@@H]2CC1(C)C [YUCHASAPONIN A] | – | – | – | 45.3 | 16.6 | – | – | – | – | – | – | – | – | 16.8 | 49.4 |
